Laboratory results as given in ChEMBL document CHEMBL3102843, “Synthesis and antifungal activity of substituted 2,4,6-pyrimidinetrione carbaldehyde hydrazones” (Bioorg Med Chem, 2014).
Values after ≈ are worked out from the molar mass of the structure shown. Active and inactive are the calls of the source. Unless noted, the calls are words filed in the database; no cut-off is given here.

Legend:
Nakaseomyces glabratus [1] = experiment: Antifungal activity against Candida glabrata ATCC 48435 at 125 ug/ml after 48 to 72 hrs by broth microdilution method; format: functional, organism-based
In short: (§1)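 Broth microdilution per NCCLS. Inocula come from 5–7 colonies on YM agar, suspended in sterile water and adjusted to 0.5 McFarland at 530 nm (stock 1×10⁶–5×10⁶ cells/mL), then diluted 1:50 in HEPES-buffered RPMI 1640. Compounds in DMSO (final ≤1%) are added as a 10-fold dilution into the suspension. Plates run 48–72 h at 35 °C, humid. Growth is scored visually; the endpoint is ≥80% reduction versus drug-free wells.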

Candida albicans [2] = experiment: Antifungal activity against Candida albicans ATCC 10231 at 125 ug/ml after 48 to 72 hrs by broth microdilution method; format: functional, organism-based; in short: as §1
Candida albicans [3] = experiment: Antifungal activity against Candida albicans ATCC 10231 after 48 to 72 hrs by broth microdilution method; format: functional
In short: (§2)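 Broth microdilution per NCCLS. Organisms were subcultured on Sabouraud agar. Inoculum was 5–7 colonies from YM agar in sterile water, adjusted to 0.5 McFarland at 530 nm (1–5×10⁶ cells/mL stock), held 30 min at RT, then diluted 1:50 in HEPES-buffered RPMI 1640. DMSO stocks were twofold-diluted, with final DMSO ≤1%. Plates ran 48–72 h at 35 °C, humid. MIC is the lowest concentration giving ≥80% growth reduction vs drug-free wells, scored visually. Fluconazole or amphotericin B ran as drug control.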

Nakaseomyces glabratus [4] = experiment: Antifungal activity against Candida glabrata ATCC 48435 after 48 to 72 hrs by broth microdilution method; format: functional; in short: as §2
Candida albicans [5] = experiment: Antifungal activity against Candida albicans ATCC 10231 at 62 ug/ml after 48 to 72 hrs by broth microdilution method; format: functional
Nakaseomyces glabratus [6] = experiment: Antifungal activity against Candida glabrata ATCC 48435 at 62 ug/ml after 48 to 72 hrs by broth microdilution method; format: functional
Candida albicans [7] = experiment: Antifungal activity against Candida albicans ATCC 10231 at 8 ug/ml after 48 to 72 hrs by broth microdilution method; format: functional
HepG2 [8] = experiment: Cytotoxicity against human HepG2 cells assessed as cell viability at 2 to 200 ug/ml after 24 hrs by MTT assay; format: cell-based; conditions: hepg2, 24 h
In short: (§3)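 MTT (tetrazolium) assay in Vero and HepG2 cells. Cells were pre-grown 24 h at 37 °C/5% CO₂ in DMEM with 10% FBS. Compounds diluted in media at the fungal MIC and at 5×, 10× and 100× MIC, then exposed 24 h. Dye was added for 1–4 h, then stop solution for 1 h at RT; A570 read. Viability was taken as % of 1% DMSO no-drug wells, with 0.1% saponin as death control. Triplicate, mean ± SD.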

[9] = Cytotoxicity against african green monkey Vero cells assessed as cell viability at 10 times MIC80 for fungus after 24 hrs by MTT assay; format: cell-based; conditions: chlorocebus sabaeus, read-out: Activity; in short: as §3
Candida albicans [10] = experiment: Antifungal activity against Candida albicans SC5314 at 0.195 to 100 uM after 24 to 48 hrs in presence of 3% ethanol; format: functional, organism-based
In short: (§4)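 Cells grown overnight in YPD at 30 °C, washed, then seeded at ~10³ cells/well (10⁴ cells/mL) in YPD (2% glucose), YPG (3% glycerol) or YPE (3% ethanol), pH 6.5. Drug at 0 and 0.195–100, final DMSO 0.5%. Two repeat experiments.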

Nakaseomyces glabratus [11] = experiment: Antifungal activity against Candida glabrata CS 177.93 at 0.195 to 100 uM after 24 to 48 hrs in presence of 2% glucose; format: functional, organism-based; in short: as §4
Candida albicans [12] = experiment: Antifungal activity against Candida albicans SC5314 at 0.195 to 100 uM after 24 to 48 hrs in presence of 3% glycerol; format: functional, organism-based; in short: as §4
Candida albicans [13] = experiment: Antifungal activity against Candida albicans SC5314 at 0.195 to 100 uM after 24 to 48 hrs in presence of 2% glucose; format: functional, organism-based; in short: as §4
Candida albicans [14] = experiment: Antifungal activity against Candida albicans; format: functional, organism-based; in short: as §2
Nakaseomyces glabratus [15] = experiment: Antifungal activity against Candida glabrata CS 177.93 at 0.195 to 100 uM after 24 to 48 hrs in presence of 3% ethanol; format: functional, organism-based; in short: as §4
Nakaseomyces glabratus [16] = experiment: Antifungal activity against Candida glabrata CS 177.93 at 0.195 to 100 uM after 24 to 48 hrs in presence of 3% glycerol; format: functional, organism-based; in short: as §4
[17] = Cytotoxicity against african green monkey Vero cells assessed as cell viability at 2 to 200 ug/ml after 24 hrs by MTT assay; format: cell-based; conditions: chlorocebus sabaeus, read-out: Activity; in short: as §3
HepG2 [18] = experiment: Cytotoxicity against human HepG2 cells assessed as cell viability at 8 to 800 ug/ml after 24 hrs by MTT assay; format: cell-based; conditions: hepg2, 24 h; in short: as §3
[19] = Cytotoxicity against african green monkey Vero cells assessed as cell viability at 8 to 800 ug/ml after 24 hrs by MTT assay; format: cell-based; conditions: chlorocebus sabaeus, read-out: Activity; in short: as §3

| Structure (SMILES) | Activity (Nakaseomyces glabratus [1]) | Activity (Candida albicans [2]) | MIC80 (Candida albicans [3]) | MIC80 (Nakaseomyces glabratus [4]) | also measured |
| --- | --- | --- | --- | --- | --- |
| CN1C(=O)C(C(=O)c2ccc(O)cc2)C(=O)N(C)C1=O | inactive | inactive |  |  |  |
| CN1C(=O)C(C(=O)c2cccc([N+](=O)[O-])c2)C(=O)N(C)C1=O | inactive | inactive |  |  |  |
| O=C1NC(=O)C(CCCc2ccccc2)C(=O)N1 | inactive | inactive |  |  |  |
| COc1ccc(C(=O)C2C(=O)N(C)C(=O)N(C)C2=O)cc1 | inactive | inactive |  |  |  |
| O=C1NC(=O)C(Cc2ccc(O)cc2)C(=O)N1 | inactive | inactive |  |  |  |
| CC(C)C1C(=O)NC(=O)N(c2ccccc2)C1=O (stereo not drawn) | inactive | inactive |  |  |  |
| CN1C(=O)NC(=O)C(C=O)C1=O (stereo not drawn) | inactive | inactive |  |  |  |
| COc1ccc(C(=O)C2C(=O)NC(=O)NC2=O)cc1 | inactive | inactive |  |  |  |
| CC(=O)C1C(=O)NC(=O)N(c2ccccc2)C1=O (stereo not drawn) | inactive | inactive |  |  |  |
| CN1C(=O)C(/C=N/NC(=O)c2ccc([N+](=O)[O-])cc2)C(=O)N(C)C1=O |  |  | 62 µg/mL (≈ 179 µM) | 125 µg/mL (≈ 360 µM) | inhibition at 62 µg/mL (Candida albicans [5]): < 50% |
| O=C1NC(=O)N(c2ccccc2)C(=O)C1C(=O)c1ccc(O)cc1 (stereo not drawn) | inactive | inactive |  |  |  |
| CN1C(=O)C(C(=O)c2ccc([N+](=O)[O-])cc2)C(=O)N(C)C1=O | inactive | inactive |  |  |  |
| O=C1NC(=O)N(c2ccccc2)C(=O)C1CC1CCC(O)CC1 (stereo not drawn) | inactive | inactive |  |  |  |
| CN1C(=O)NC(=O)C(C(=O)c2ccccc2)C1=O (stereo not drawn) | inactive | inactive |  |  |  |
| O=C1NC(=O)C(C(=O)c2ccccc2)C(=O)N1 | inactive | inactive |  |  |  |
| CCCCN1C(=O)NC(=O)C(C(=O)c2ccc(O)cc2)C1=O (stereo not drawn) | inactive | inactive |  |  |  |
| CN1C(=O)C(C(=O)c2cccnc2)C(=O)N(C)C1=O | inactive | inactive |  |  |  |
| CN(C)c1ccc(CC2(CCCc3ccccc3)C(=O)NC(=O)NC2=O)cc1 | inactive | inactive |  |  |  |
| O=C1NC(=O)C(Cc2ccccc2)(Cc2ccccc2)C(=O)N1 | inactive | inactive |  |  |  |
| O=C1NC(=O)C(C(=O)c2ccc([N+](=O)[O-])cc2)C(=O)N1 | inactive | inactive |  |  |  |
| CN/N=C/C1C(=O)N(C)C(=O)N(C)C1=O |  |  | 62 µg/mL (≈ 292 µM) | 125 µg/mL (≈ 589 µM) | inhibition at 62 µg/mL (Candida albicans [5]): < 50% |
| O=C1NC(=O)C(C(=O)c2cccc([N+](=O)[O-])c2)C(=O)N1 | inactive | inactive |  |  |  |
| COc1ccc(C(=O)N/N=C/C2C(=O)N(C)C(=O)N(C)C2=O)cc1 |  |  | 62 µg/mL (≈ 187 µM) | 31 µg/mL (≈ 93.3 µM) | inhibition at 62 µg/mL (Candida albicans [5]): < 50% |
| O=CC1C(=O)NC(=O)NC1=O | inactive | inactive |  |  |  |
| COc1ccc(C(=O)N/N=C/C2C(=O)NC(=O)NC2=O)cc1 |  |  | inactive | 62 µg/mL (≈ 204 µM) | inhibition at 62 µg/mL (Nakaseomyces glabratus [6]): < 50% |
| CC(=O)C1C(=O)NC(=O)NC1=O | inactive | inactive |  |  |  |
| O=C1NC(=O)C(/C=N/c2ccccc2O)C(=O)N1 |  |  | 8 µg/mL (≈ 32.4 µM) | inactive | inhibition at 8 µg/mL (Candida albicans [7]): < 50% |

| Structure (SMILES) | Activity (Nakaseomyces glabratus [1]) | Activity (Candida albicans [2]) | MIC80 (Candida albicans [3]) | MIC80 (Nakaseomyces glabratus [4]) | also measured |
| --- | --- | --- | --- | --- | --- |
| CN1C(=O)C(/C=N/Nc2ccccc2)C(=O)N(C)C1=O |  |  | 4 µg/mL (≈ 14.6 µM) | 2 µg/mL (≈ 7.29 µM) | Activity (HepG2 [8]): Toxic; viability at 24 h [9]: 80% |
| CN1C(=O)C(/C=N/Nc2ccc([N+](=O)[O-])cc2)C(=O)N(C)C1=O |  |  | 2 µg/mL (≈ 6.26 µM) | 2 µg/mL (≈ 6.26 µM) | Activity (HepG2 [8]): Toxic; viability at 24 h [9]: 80% |
| CCCCCCCC1C(=O)NC(=O)NC1=O | inactive | inactive |  |  |  |
| CN1C(=O)C(CCCc2ccccc2)C(=O)N(C)C1=O | inactive | inactive |  |  |  |
| CN1C(=O)C(C(=O)c2ccccc2)C(=O)N(C)C1=O | inactive | inactive |  |  |  |
| O=C1NC(=O)C(/C=N/Nc2ccc([N+](=O)[O-])cc2)C(=O)N1 |  |  | 2 µg/mL (≈ 6.87 µM) | 1 µg/mL (≈ 3.43 µM) | Activity (Candida albicans [10]): Active; Activity (Nakaseomyces glabratus [11]): Active; Activity (Candida albicans [12]): Active; Activity (Candida albicans [13]): Active; Activity (Candida albicans [14]): Dose-dependent effect; Activity (Nakaseomyces glabratus [15]): Active; Activity (HepG2 [8]): Toxic; Activity (Nakaseomyces glabratus [16]): Active; viability at 24 h [9]: 80% |
| O=C1NC(=O)C(CCCC2CCCCC2)C(=O)N1 | inactive | inactive |  |  |  |
| CN(C)c1ccc(CC2(Cc3ccc(N(C)C)cc3)C(=O)NC(=O)NC2=O)cc1 | inactive | inactive |  |  |  |
| O=C1NC(=O)C(C(=O)c2ccc(O)cc2)C(=O)N1 | inactive | inactive |  |  |  |
| O=C1NC(=O)C(Cc2ccc3ccccc3c2)C(=O)N1 | inactive | inactive |  |  |  |
| CCCCN1C(=O)NC(=O)C(C(=O)c2ccc(OC)cc2)C1=O (stereo not drawn) | inactive | inactive |  |  |  |
| O=C1NC(=O)C(C(=O)c2cc([N+](=O)[O-])cc([N+](=O)[O-])c2)C(=O)N1 | inactive | inactive |  |  |  |
| O=C1NC(=O)C(CC2CCC(O)CC2)C(=O)N1 (stereo not drawn) | inactive | inactive |  |  |  |
| CN1C(=O)C(C(=O)c2cc([N+](=O)[O-])cc([N+](=O)[O-])c2)C(=O)N(C)C1=O | inactive | inactive |  |  |  |
| C/C(=N\Nc1ccc([N+](=O)[O-])cc1)C1C(=O)NC(=O)NC1=O |  |  | 2 µg/mL (≈ 6.55 µM) | 2 µg/mL (≈ 6.55 µM) | viability at 24 h [17]: 35%; Activity (HepG2 [8]): Toxic |
| C/C(=N\Nc1ccccc1)C1C(=O)N(C)C(=O)N(C)C1=O |  |  | 2 µg/mL (≈ 6.94 µM) | 2 µg/mL (≈ 6.94 µM) | viability at 24 h [17]: 35%; Activity (HepG2 [8]): Toxic |
| O=C1NC(=O)C(/C=N/c2ccncc2)C(=O)N1 |  |  | inactive | inactive |  |
| O=C1NC(=O)C(/C=N/c2cccc(O)c2)C(=O)N1 |  |  | inactive | inactive |  |
| N/N=C/C1C(=O)NC(=O)NC1=O |  |  | 125 µg/mL (≈ 735 µM) | 16 µg/mL (≈ 94 µM) |  |
| C/C(=N\N)C1C(=O)N(C)C(=O)N(C)C1=O |  |  | inactive | inactive |  |
| CN1C(=O)C(/C=N/c2ccncc2)C(=O)N(C)C1=O |  |  | inactive | inactive |  |
| O=C1NC(=O)C(/C=N/NC(=O)c2ccccc2)C(=O)N1 |  |  | inactive | inactive |  |
| O=C1NC(=O)C(C2CCCCC2)C(=O)N1 | inactive | inactive |  |  |  |
| COC(=O)N/N=C(\c1ccc([N+](=O)[O-])cc1)C1C(=O)NC(=O)NC1=O |  |  | inactive | inactive |  |
| COc1ccc(/C(=N\CCCCCC(=O)O)C2C(=O)NC(=O)NC2=O)cc1 |  |  | inactive | inactive |  |
| CN1C(=O)C(/C=N/c2ccccc2O)C(=O)N(C)C1=O |  |  | 8 µg/mL (≈ 29.1 µM) | inactive | Activity (HepG2 [18]): Toxic; inhibition at 8 µg/mL (Candida albicans [7]): < 50%; viability at 24 h [19]: 35% |
| O=C1NC(=O)C(=Cc2ccoc2)C(=O)N1 |  |  | inactive | inactive |  |
